Experimental data published in publication PMC8212709 (Clinical and Translational Science, 2021).
Read-outs that look alike come from different tables or passages of the source.

Experiments:
[1] = Plasma pharmacokinetics of TAK‐020; type: in vivo, human (healthy subjects); conditions: for half-life / Tmax: human, plasma
Summary of the method: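 In the MRD part, healthy subjects took oral test compound q.d. (3.75–60 mg) or placebo, with sampling on days 1 and 9. Plasma levels were measured by validated HPLC-MS/MS (LLOQ 0.10 ng/mL). Noncompartmental parameters used actual sampling times, with geometric mean and %CV for Cmax and AUC. Accumulation ratios were based on Cmax and AUC24, plus the LS-mean ratio AUC24 (day 9):AUC∞ (day 1).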

BTK = BTK (Homo sapiens, UniProt Q06187); assay: BTK occupancy assay in whole blood cell lysates; type: in vivo
Summary of the method: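 Healthy subjects in SRD cohorts 1–4 (6 test compound, 2 placebo per cohort) took a single oral dose (0.1 mg starting dose, given as solution) or placebo while fasted. Unoccupied BTK in whole-blood cell lysates was captured by a biotin-modified covalent probe of the test compound. Occupancy was computed per postdose time up to 96 h as 100 − [100 × (BTK concentration ÷ predose BTK concentration)].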

[2] = system: FcεRI‐mediated activation of basophils; assay: Basophil activation test; type: in vivo, human
[3] = system: rat collagen‐induced arthritis model; conditions: nonclinical, no reference given; cited from earlier work
[4] = rats, nonclinical, no reference given, cited from earlier work
[5] = dogs, nonclinical, no reference given, cited from earlier work
[6] = nonclinical studies, oral solution; no reference given; cited from earlier work
[7] = rat, most sensitive toxicological species; nonclinical, no reference given; cited from earlier work

Chain of BTK (Q06187 whole entry): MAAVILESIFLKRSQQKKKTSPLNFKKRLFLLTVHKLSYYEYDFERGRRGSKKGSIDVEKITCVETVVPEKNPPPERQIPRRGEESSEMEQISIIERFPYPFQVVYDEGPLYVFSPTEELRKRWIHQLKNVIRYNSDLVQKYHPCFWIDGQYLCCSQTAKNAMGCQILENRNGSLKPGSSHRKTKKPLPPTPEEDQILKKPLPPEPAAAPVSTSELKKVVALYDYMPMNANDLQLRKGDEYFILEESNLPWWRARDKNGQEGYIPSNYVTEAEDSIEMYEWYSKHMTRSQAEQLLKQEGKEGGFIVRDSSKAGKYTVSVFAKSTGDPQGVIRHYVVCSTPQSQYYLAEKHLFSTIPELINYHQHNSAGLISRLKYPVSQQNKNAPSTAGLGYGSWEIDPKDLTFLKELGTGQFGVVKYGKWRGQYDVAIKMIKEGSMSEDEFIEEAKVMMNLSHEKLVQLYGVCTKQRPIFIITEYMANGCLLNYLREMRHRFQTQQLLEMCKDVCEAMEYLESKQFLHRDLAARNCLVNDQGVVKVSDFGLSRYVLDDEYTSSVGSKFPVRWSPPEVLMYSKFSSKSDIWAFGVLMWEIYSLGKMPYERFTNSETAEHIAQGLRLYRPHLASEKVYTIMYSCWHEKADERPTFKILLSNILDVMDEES

C=CC(=O)N1CC[C@H](Oc2nc(-c3n[nH]c(=O)[nH]3)cc3ccccc23)C1 [TAK‐020]
least‐squares means ratio of AUC24 (day 9):AUC∞ (day 1) ([1]; MRD): near unity | accumulation ratio based on AUC24 (Rac(AUC24)), geometric mean ([1]; MRD 3.75 to 60 mg q.d.): near unity | accumulation ratio based on Cmax (Rac(Cmax)), geometric mean ([1]; MRD 3.75 to 60 mg q.d.): near unity | steady‐state systemic exposure (mean dose‐normalized Cmax and AUC24) vs dose ([1]; MRD, days 1 and 9): dose‐proportional manner up to 60 mg | half-life ([1]; oral, 3.75 mg, mean t1/2z, MRD, 3.75‐mg dose, day 1): 2.59 h | half-life ([1]; oral, 3.75 mg, mean t1/2z, MRD, 3.75‐mg dose, day 9 after q.d. dosing): 2.15 h | half-life ([1]; oral, 60 mg, mean t1/2z, MRD, 60‐mg dose, day 1): 6.3 h | half-life ([1]; oral, 60 mg, mean t1/2z, MRD, 60‐mg dose, day 9 after q.d. dosing): 5.46 h | half-life ([1]; oral, half‐life, doses ≥ 2.5 mg (abstract)): 3 to 9 h | half-life ([1]; oral, mean half‐life in plasma, q.d. dosing): 2 to 6 h | Tmax ([1]; oral, median Tmax, MRD 3.75 to 60 mg, after a single dose on day 1): 0.5 to 0.75 h | Tmax ([1]; oral, median Tmax, MRD 3.75 to 60 mg, day 9 after q.d. dosing): 0.75 to 1 h | Tmax ([1]; po, median time to maximum plasma concentration (Tmax), single and multiple doses (abstract)): 0.75 to 1 h | duration of BTK occupancy > 70% (BTK; SRD, 2.5‐mg and 4.4‐mg doses, longest duration investigated): > 96 h | BTK occupancy, maximum and sustained (BTK; SRD, single doses ≥ 2.5 mg (2.5‐mg and 4.4‐mg), blood): > 70% | duration of > 80% BTK occupancy (BTK; single doses of 2.5 and 4.4 mg, postdose): 72 h | BTK occupancy (%) of TAK‐020 binding sites (BTK; single doses of 2.5 and 4.4 mg, up to 72 hours postdose): > 80% | duration of BTK saturation (BTK; single doses ≥2.5 mg): > 24 h | reduction from baseline in the %CD63‐positive basophils ([2]; MRD, day 9 after q.d. administration, doses ≥3.75 mg (3.75 to 60 mg)): > 80% | reduction in the %CD63‐positive basophils sustained throughout the entire dosing interval (predose to 24 hours postdose) ([2]; MRD, ≥ 45‐mg doses, after multiple dosing for 9 days): ≥ 80% | reduction in the %CD63‐positive basophils ([2]; SRD, 0.1‐mg and 0.5‐mg dose groups): essentially no reduction | time to return to baseline basophil activity postdose ([2]; SRD, single doses ≥ 4.4 mg): 36 to 72 h | reduction from baseline of FcεRI‐mediated activation of basophils (%CD63‐positive basophils) ([2]; SRD, single doses ≥ 4.4 mg (4.4–105 mg)): > 80% | median effective dose [3]: 0.31 mg/kg per day | terminal disposition phase elimination half‐life (t1/2z) ([4]; after oral administration): 4.4 to 7.3 h | oral bioavailability [4]: 13.2% | terminal disposition phase elimination half‐life (t1/2z) ([5]; after oral administration): 3.8 to 6.7 h | oral bioavailability [5]: 8.17% | time of peak plasma concentrations postdose [6]: ≤ 2 h | no observed adverse effect level exposure limit (total AUC) [7]: 63 ng·h/mL
